In one experiment the test system is Bacillus subtilis. Put plainly: Antibacterial activity against Bacillus subtilis ATCC 6633 at 50 mg/ml after 24 hrs by disc diffusion method. Format: functional, organism-based. The essentials: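 Disc diffusion on LB agar plates inoculated with 10^6 cells/mL. 6 mm filter discs saturated with 50 µL of compound solution (10–100 mg/mL in DMSO or methanol), placed on plates and incubated at 37 °C for 24 h. Inhibition zone diameter read; zones of 7 mm or more scored as susceptible. Solvent discs tested; gentamicine disc (10 mg/mL) as positive control.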

A further experiment has as its system Escherichia coli. As to the kind of experiment: Antibacterial activity against Escherichia coli ATCC 3509 at 50 mg/ml after 24 hrs by disc diffusion method. Format: functional. As to conditions: ATCC 3509, 24 h, read-out: DIZ. The essentials:
(§1)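 Disc diffusion on LB agar seeded at 10^6 cells/mL. 6 mm discs are saturated with 50 µL compound solution in DMSO or methanol and incubated at 37 °C for 24 h. Inhibition zones of 7 mm or more are counted as susceptible. Solvent discs are run, with streptomycine discs (10 mg/mL) as positive control.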

A further experiment concerns Staphylococcus aureus. Put plainly: Antibacterial activity against Staphylococcus aureus ATCC 6538 at 50 mg/ml after 24 hrs by disc diffusion method. Format: functional. As to conditions: ATCC 6538, 24 h, read-out: DIZ. The essentials:
as §1

In the case of GENTAMICIN, the inhibition zone (IZ) in the experiment with Bacillus subtilis stood at 17 mm.

With `CN[C@@H]1[C@H](O[C@H]2[C@H](O[C@H]3[C@H](O)[C@@H](O)[C@H](N=C(N)N)[C@@H](O)[C@@H]3N=C(N)N)O[C@@H](C)[C@]2(O)C=O)O[C@@H](CO)[C@H](O)[C@H]1O` [STREPTOMYCIN], the figures for the zone of inhibition at 50000 µg/mL with Escherichia coli and in the experiment with Staphylococcus aureus were 18 mm and 15 mm, respectively.
